We go through 24 compounds from ChEMBL document CHEMBL3576833, “Design and Synthesis of Acetylenyl Benzamide Derivatives as Novel Glucokinase Activators for the Treatment of T2DM” (ACS Med Chem Lett, 2015).

One data set concerns the target T1, Hexokinase-4 (Homo sapiens, UniProt P35557).
T1 sequence (P35557 whole entry): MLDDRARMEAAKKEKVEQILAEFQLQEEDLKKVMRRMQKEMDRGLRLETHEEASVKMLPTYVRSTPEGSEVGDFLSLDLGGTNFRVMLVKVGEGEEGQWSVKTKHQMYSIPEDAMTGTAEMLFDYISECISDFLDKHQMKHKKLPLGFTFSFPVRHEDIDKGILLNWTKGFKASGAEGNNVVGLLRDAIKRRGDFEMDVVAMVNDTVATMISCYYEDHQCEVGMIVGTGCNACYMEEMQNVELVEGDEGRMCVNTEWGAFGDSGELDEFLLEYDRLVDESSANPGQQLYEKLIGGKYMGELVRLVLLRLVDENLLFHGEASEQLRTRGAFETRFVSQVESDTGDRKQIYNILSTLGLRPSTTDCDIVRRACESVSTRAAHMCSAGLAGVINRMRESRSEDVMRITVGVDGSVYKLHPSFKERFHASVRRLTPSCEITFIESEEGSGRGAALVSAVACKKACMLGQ
The experiment in a line: Activation of recombinant human pancreatic glucokinase using 10 mM glucose as substrate by G6PDH coupled assay. The gist of the method: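 Recombinant human pancreatic glucokinase, with glucose at 10 mM. Activity was read as the increase in GK enzyme activity. EC50, Vmax and S0.5 were derived from this. Values are means of triplicate runs.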

A short description of data set [1]: Elimination half life in ICR mouse at 3 mg/kg, iv and 10 mg/kg, po. The data set is classed as ADME, organism-based. The note with it: in vivo, read-out: beta t1/2 (converted).
Data set [2] concerns Mus musculus. As to the kind of experiment: Antidiabetic activity in C57BL/6 mouse assessed as reduction of blood glucose AUC at 30 mg/kg, po administered 30 mins prior to glucose challenge measured over 180 mins by OGTT relative to vehicle-treated control. The format is functional. Also noted: scale not given: the % may be the effect or the level left. The gist of the method:
(§1)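 Oral glucose tolerance test in C57BL/6J mice with oral dosing. Blood glucose was followed after the glucose challenge, and the result was expressed as the % reduction in blood glucose AUC.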

Data set [3] in a line: Oral bioavailability in ICR mouse at 10 mg/kg. The format is ADME, organism-based. The conditions noted are these: in vivo.
Data set [4] can be described thus: Clearance in ICR mouse at 3 mg/kg, iv and 10 mg/kg, po. The conditions noted are these: in vivo. The format is ADME, organism-based.
Data set [5] has as its system Mus musculus. As to the kind of experiment: Antidiabetic activity in C57BL/6J mouse assessed as blood glucose level at 30 mg/kg, po after 60 mins by fasted glucose tolerance test. The format is functional. The gist of the method: (§2)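 Fasted glucose tolerance test in C57BL/6J mice. Animals were fasted and dosed orally, with no glucose challenge. Blood glucose was measured at 60 min.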

In data set [6] the test system is Mus musculus. The experiment in a line: Antidiabetic activity in C57BL/6 mouse assessed as reduction of blood glucose AUC at 50 mg/kg, po administered 30 mins prior to glucose challenge measured over 180 mins by OGTT relative to vehicle-treated control. The format is functional. Also on record: scale not given: the % may be the effect or the level left. The gist of the method: as §1

A short description of data set [7]: Apparent permeability of the compound by PAMPA. The format is physicochemical. In general terms: In PAMPA a lipid-coated filter parts donor from acceptor wells.
The nature of data set [8]: Solubility of the compound at pH 7.4. The format is physicochemical. The note with it: buffer.
The subject of data set [9] is Mus musculus. As to the kind of experiment: Toxicity in C57BL/6J mouse assessed as hypoglycemic effect at 30 mg/kg, po after 60 mins. The format is organism-based. The conditions noted are these: in vivo, 1 h. The gist of the method:
as §2

Data set [10] is described as follows: Volume of distribution at steady state in ICR mouse at 3 mg/kg, iv and 10 mg/kg, po. The data set is classed as ADME, organism-based. The note with it: in vivo, read-out: Vdss.

≈ marks a conversion by molar mass, not a printed value.

For orientation: EC50 means the concentration giving half of the maximal effect. As to `COC[C@H](C)Oc1cc(C#Cc2cccc(O)c2)cc(C(=O)Nc2ccn(C)n2)c1`, on Hexokinase-4, the EC50 was found to be 39 nM. As usually defined, the bioavailability is dose-corrected exposure relative to a reference, in per cent. A word on the Papp: it is the rate of passage across a membrane or cell layer, normalised by area and donor concentration. One may read the solubility as how much of the substance goes into solution per volume. Regarding `COC[C@H](C)Oc1cc(C#Cc2cccc(N)c2)cc(C(=O)Nc2ccn(C)n2)c1`, the half-life in data set [1] is 1.1 h. For the same compound, the Activity in the data set with Mus musculus [2] was 47.4%; with Mus musculus [5], above 55 mg/dL; with Mus musculus [6], 52.1%; with Mus musculus [9], “Non-toxic”. In [3], this compound yielded a bioavailability of 49%. The clearance in data set [4] was 43.2 mL/min/kg. Moreover, at Hexokinase-4, the EC50 worked out at 27 nM. Besides, the Papp in [7] was found to be 3.43 ×10⁻⁶ cm/s. For the same compound, the concentration in solution in [8] (solubility) came to 22.2 µM (≈ 8.98 µg/mL). For the same compound, in [10], the Vd amounted to 1.44 L/kg. As to `N[C@@H](CC(=O)N1CCn2c(nnc2C(F)(F)F)C1)Cc1cc(F)c(F)cc1F` [SITAGLIPTIN], the Activity in the data set with Mus musculus [2] is 22.6%. On to `COC[C@H](C)Oc1cc(C#Cc2cccc(NCCN3CCOCC3)c2)cc(C(=O)Nc2ccn(C)n2)c1`, for which the EC50 at Hexokinase-4 amounted to 20 nM. Besides, in the data set on Mus musculus [6], the Activity was 47.9%. With `CCN(CC)c1cccc(C#Cc2cc(O[C@@H](C)COC)cc(C(=O)Nc3ccn(C)n3)c2)c1`, at Hexokinase-4, the EC50 was 163 nM. With `COC[C@H](C)Oc1cc(C#CCNc2ncccn2)cc(C(=O)Nc2ccn(C)n2)c1`, the EC50 on Hexokinase-4 is 301 nM.

As to `COC[C@H](C)Oc1cc(C#Cc2ccc(N)cc2)cc(C(=O)Nc2ccn(C)n2)c1`, on Hexokinase-4, the EC50 came out at 34 nM. The Activity in the data set with Mus musculus [6] was 53.5%. In the same order, the values of `COC[C@H](C)Oc1cc(C#Cc2cccc(NCCN3CCCCC3)c2)cc(C(=O)Nc2ccn(C)n2)c1` are 6 nM and 54%.

`COC[C@H](C)Oc1cc(C#Cc2cccc(OCCN3CCCCC3)c2)cc(C(=O)Nc2ccn(C)n2)c1`: the EC50 on Hexokinase-4 is 7 nM. The Activity with Mus musculus [6] is recorded as 46%.

`COCC#Cc1cc(O[C@@H](C)COC)cc(C(=O)Nc2ccn(C)n2)c1`: on Hexokinase-4, the EC50 worked out at 1870 nM. Same read-out and setting: for `COC[C@H](C)Oc1cc(C#CCN(C)C)cc(C(=O)Nc2ccn(C)n2)c1` the value was 7700 nM.

With `COC[C@H](C)Oc1cc(C#Cc2ccc3[nH]ccc3c2)cc(C(=O)Nc2ccn(C)n2)c1`, the EC50 on Hexokinase-4 was found to be 12 nM.

As for `COC[C@H](C)Oc1cc(C#Cc2ccc3c(c2)OCO3)cc(C(=O)Nc2ccn(C)n2)c1`, the EC50 at Hexokinase-4 worked out at 30 nM. As to `COC[C@H](C)Oc1cc(C#Cc2cccc(N(C)C)c2)cc(C(=O)Nc2ccn(C)n2)c1`, the EC50 on Hexokinase-4 turned out to be 37 nM. For the same compound, in the data set with Mus musculus [6], the Activity is given as 43.7%. The matching figures for `COC[C@H](C)Oc1cc(C#CCOC2CCCCO2)cc(C(=O)Nc2ccn(C)n2)c1` (stereo not given in full): 6 nM and 44.7%. In the case of `COC[C@H](C)Oc1cc(C#Cc2cccc(NCCn3ccnc3C)c2)cc(C(=O)Nc2ccn(C)n2)c1`, the EC50 on Hexokinase-4 worked out at 9 nM. In the case of `COCCNc1cccc(C#Cc2cc(O[C@@H](C)COC)cc(C(=O)Nc3ccn(C)n3)c2)c1`, the Activity in the data set with Mus musculus [2] is 41%. Further, the EC50 at Hexokinase-4 was 39 nM. Take `COC[C@H](C)Oc1cc(C#Cc2cccc(NCCN(C)C)c2)cc(C(=O)Nc2ccn(C)n2)c1`: the Activity with Mus musculus [2] is 56%. Besides, the EC50 on Hexokinase-4 amounted to 6 nM. Take `COC[C@H](C)Oc1cc(C#Cc2cccc(OCCN3CCCC3)c2)cc(C(=O)Nc2ccn(C)n2)c1`: the EC50 on Hexokinase-4 was 6 nM. For the same compound, the Activity in the data set on Mus musculus [6] is reported as 51.6%. Turning to `COC[C@H](C)Oc1cc(C#Cc2cccc(OC(C)C)c2)cc(C(=O)Nc2ccn(C)n2)c1`, the EC50 on Hexokinase-4 is 53 nM. Take `COC[C@H](C)Oc1cc(C#Cc2cccc(NCCN3CCCC3)c2)cc(C(=O)Nc2ccn(C)n2)c1`: at Hexokinase-4, the EC50 came out at 6 nM. For the same compound, in the data set on Mus musculus [6], the Activity was found to be 51.4%. For the compound `COC[C@H](C)Oc1cc(C#Cc2cccc(OCC#N)c2)cc(C(=O)Nc2ccn(C)n2)c1`, the EC50 on Hexokinase-4 stood at 46 nM. In the case of `COC[C@H](C)Oc1cc(C#Cc2ccccc2OC)cc(C(=O)Nc2ccn(C)n2)c1`, the Activity with Mus musculus [2] is recorded as 49.1%. In addition, the EC50 at Hexokinase-4 worked out at 21 nM.

Regarding `COC[C@H](C)Oc1cc(C#Cc2cccc(OCCN3CCOCC3)c2)cc(C(=O)Nc2ccn(C)n2)c1`, the concentration giving a half-maximal response (EC50) on Hexokinase-4 worked out at 16 nM.
